Here are results for five compounds from ChEMBL document CHEMBL1126098, “Synthesis and SAR of 6-substituted purine derivatives as novel selective positive inotropes” (J Med Chem, 1992).

Activity calls are given as the source filed them. The calls are words filed in the database; no cut-off is given here.

For one assay, the species on record is Mustela putorius furo. The experiment in a line: In vitro changes in contractile force (CF) quantitated by determining the maximal increase in isometric tension by using ferret papillary muscle. Type of assay: functional, tissue-based. The note with it: Muscle tissue. A digest of the protocol:
(§1)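 Isolated ferret papillary muscle in Tyrode's solution with timolol (1×10^-7 M), equilibrated 2 h. Compound diluted from 1×10^-2 M DMSO stock and added at serially increasing concentrations, up to 10 μM. Isometric tension read 15 min after each addition. Result is maximal increase as % of control tension, from mean of n ≥ 3.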

The nature of assay [1]: Relative change in CF was determined by calculating the effective concentration that produced a 50% of maximum increase in tension. Type of assay: functional, Mustela putorius furo. A digest of the protocol: (§2)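 Ferret papillary muscle in Tyrode's solution with timolol (1×10^-7 M); compound given at cumulative serially increasing concentrations, each read at 15 min. EC50 is the concentration giving 50% of that compound's own maximal tension increase. Estimated graphically from mean data, n ≥ 3.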

The subject of assay [2] is Canis familiaris. Description: Cardiac force in dog after administering ca. 1.875 mg/Kg drug intravenously. Type of assay: functional, Canis lupus familiaris. Set-up: unit not given beside the values. A digest of the protocol:
(§3)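 Adult mongrel dogs anesthetized with sodium pentobarbital (45 mg/kg ip) and artificially respired. MAP measured via cannulated femoral artery; HR from cardiotachometer; LV +dP/dtmax via Millar catheter; CF by Walton Brodie strain gauge on right ventricle (baseline tension 100 g). Compound in 10% DMF/saline or HCl salt, infused iv into femoral vein over 5 min per step. Each step given at peak of the prior one; three to four increasing doses. Response expressed as % change from predrug control; n = 1–5 dogs.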

For assay [3], the system named is Canis familiaris. Description: Heart rate in dog after administering ca. 1.875 mg/Kg drug intravenously. Type of assay: functional, Canis lupus familiaris. A digest of the protocol:
as §3

Assay [4] has as its system Canis familiaris. Description: Effective dose required to produce 50% increase of cardiac force in dog after administering ca. 1.875 mg/Kg drug intravenously. Type of assay: functional. The note with it: Canis lupus familiaris, iv. The method in brief: as §3
For assay [5], the species on record is Canis familiaris. The experiment in a line: dP/dt max was determined in dog. It counts as functional, Canis lupus familiaris. Also noted: unit not given beside the values. A digest of the protocol:
as §3

The test system of assay [6] is Canis familiaris. The experiment in a line: Mean arterial blood pressure in dog after administering ca. 1.875 mg/Kg drug intravenously. Type of assay: functional, Canis lupus familiaris. Set-up: unit not given beside the values. The method in brief:
as §3

Assay [7] deals with Canis familiaris. The experiment in a line: Mean arterial blood pressure determined in dog after administering ca. 1.875 mg/kg drug intra venously. It counts as functional, Canis lupus familiaris. The method in brief:
as §3

The nature of assay [8]: Relative changes in CF was determined by calculating the effective concentration that produced a 50% of maximum increase in tension. Type of assay: functional, Mustela putorius furo. A digest of the protocol: as §2
Assay [9] in a line: In vitro changes in contractile force (CF) quantitated by determining the maximal increase in isometric tension by using ferret papillary muscle. It counts as functional, Mustela putorius furo, Muscle tissue. The method in brief:
as §1

For assay [10], the system named is Canis familiaris. Description: Heart rate determined in dog after administering ca. 1.875 mg/kg drug intra venously. It counts as functional, Canis lupus familiaris. A digest of the protocol:
as §3

For assay [11], the system named is Canis familiaris. The experiment in a line: Dose to produce a 50% increase of CF n dog after administering ca. 1.875 mg/kg drug intra venously. It counts as functional. The note with it: Canis lupus familiaris. A digest of the protocol: as §3
In assay [12] the test system is Canis familiaris. Description: Cardiac force was determined in dog after administering ca. 1.875 mg/kg drug intra venously. Type of assay: functional, Canis lupus familiaris. The method in brief:
as §3

As to `CN(CC(O)CN1CCN(C(c2ccc(F)cc2)c2ccc(F)cc2)CC1)c1[nH]cnc2ncnc1-2` (stereo not given), the Max entry in the assay filed under Mustela putorius furo was “inactive”. For the same compound, in assay [1], the EC50 result is reported as “Not Active”. The Cardiac force in the assay on Canis familiaris [2] is reported as 82. The Heart rate in the assay with Canis familiaris [3] worked out at 7. In the assay with Canis familiaris [4], this compound displayed an ED50 of 0.74 mg/kg. In addition, the dP/dt max in the assay listed under Canis familiaris [5] came to 66. Besides, the MAP with Canis familiaris [6] came out at 4.

For `CC(=O)Oc1ccccc1C(=O)OC(CSc1[nH]cnc2ncnc1-2)CN1CCN(C(c2ccc(F)cc2)c2ccc(F)cc2)CC1` (stereo not given), the MPA in the assay with Canis familiaris [7] was found to be 0. The concentration giving a half-maximal response (EC50) in assay [8] was 2500 nM. In assay [9], the Max was determined as 34%. In the assay with Canis familiaris [10], the Heart rate is 1. The compound further registered an ED50 in the assay on Canis familiaris [11] of 1.6 mg/kg. For the same compound, the dP/dt max in the assay filed under Canis familiaris [5] was 34. The compound also returned a Cardiac force with Canis familiaris [12] of 56.

Take `OC(COc1[nH]cnc2ncnc1-2)CN1CCN(C(c2ccccc2)c2ccccc2)CC1` (stereo not given): the Max entry in the assay listed under Mustela putorius furo was “inactive”. For the same compound, in assay [1], the EC50 entry is listed as “Not Active”. In the assay on Canis familiaris [2], the Cardiac force is 69. The compound further returned a Heart rate in the assay with Canis familiaris [3] of 2. In the assay with Canis familiaris [4], the ED50 amounted to 0.9 mg/kg. In the assay filed under Canis familiaris [5], the dP/dt max is reported as 37. This compound also had an MAP in the assay on Canis familiaris [6] of 4.

For `OC(COc1[nH]cnc2ncnc1-2)CN1CCN(C(c2ccc(F)cc2)c2ccc(F)cc2)CC1` (stereo not given), the Max entry in the assay filed under Mustela putorius furo was “inactive”. Besides, in [1], the half-maximal effective concentration (EC50) entry is reported as “Not Active”. In the assay with Canis familiaris [2], this compound gave a Cardiac force of 80. For the same compound, the Heart rate in the assay on Canis familiaris [3] came out at 12. The compound further gave a 50% effective dose (ED50) with Canis familiaris [4] of 0.72 mg/kg. The dP/dt max in the assay filed under Canis familiaris [5] is listed as 58. In addition, the MAP with Canis familiaris [6] is on record as 4.

`Fc1ccc(C(c2ccc(F)cc2)N2CCN(CCCSc3[nH]cnc4ncnc3-4)CC2)cc1`: the Max result in the assay listed under Mustela putorius furo is “inactive”. In addition, the EC50 entry in assay [1] was “Not Active”. Further, the Cardiac force in the assay on Canis familiaris [2] is 38. The compound further yielded a Heart rate with Canis familiaris [3] of 2. In the assay on Canis familiaris [4], this compound gave an ED50 of 1.3 mg/kg. This compound gave a dP/dt max in the assay listed under Canis familiaris [5] of 17. In the assay with Canis familiaris [6], this compound showed an MAP of -6.

What is called EC50 is the concentration that produces a half-maximal response. The term ED50 denotes the dose at which the effect has come halfway, by size or by number of responders.
